A short description of assay [1]: hit retest on RPL19A-GFP reporter strain – cell-based, S. cerevisiae, flow cytometry, cherry picks, mother/daughter gates, confirmation (AID 2270;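 active means GFP response below 50% of the DMSO control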). Conditions: 3 h, at 10 µM, stronger effect = lower value, 100 = same GFP as DMSO wells. For orientation: Flow cytometry measures light scatter and fluorescence of single cells or particles in a stream.
The nature of assay [2]: yeast TOR pathway reporter LAP4-GFP change – cell-based, cherry picks, flow cytometry, mother/daughter gates, confirmation (AID 2271;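 active means GFP response above 150% of the DMSO control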;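 further: ratio of sample to DMSO plate mean so 100% equals DMSO level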). The conditions noted are these: S. cerevisiae LAP4-GFP strain, 3 h, at 10 µM, stronger effect = higher value, 100 means same as DMSO control. An outline of the steps: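 System: Alexa 633-stained baker's yeast GFP-fusion strain; quantity: 0.2 OD600 cells; timing: compound exposure 3 h at 30 °C, end-over-end rotation; detection: HT flow cytometry, GFP fluorescence channel; measure: per-gate (all, mother, daughter) GFP response vs DMSO; control set: DMSO-only negative wells, rapamycin 400 ng/mL positive wells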

Assay [3] in a line: TOR pathway reporter MEP2-GFP, retest of hits – S. cerevisiae, flow cytometry GFP, cherry picks, confirmation (AID 2272;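 active means GFP response above 150% of the DMSO control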;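 further: ratio of well signal to plate DMSO mean so 100% equals DMSO level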). The conditions noted are these: S. cerevisiae MEP2-GFP strain, 3 h, at 10 µM, stronger effect = higher value.
Assay [4] can be described thus: yeast AGP1-GFP fluorescence change, single-dose – cell-based, flow cytometry, S. cerevisiae, cherry picks, confirmation (AID 2273).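 Further: median GFP channel fluorescence over the whole cell population gate.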 Conditions: S. cerevisiae AGP1-GFP strain, 3 h, at 10 µM.
A short description of assay [5]: TOR pathway CIT2 reporter hit retest – S. cerevisiae, GFP fusion, cherry picks, mother/daughter gates, confirmation (AID 2274). Conditions: S. cerevisiae CIT2-GFP strain, flow cytometry, 3 h, at 10 µM, stronger effect = higher value.
Setting [6] is: measured here: daughter cell gate.
[7] abbreviates: measured here: mother cell gate.
Where [8] appears, read: measured here: daughter cell gate response.
[9] abbreviates: measured here: mother cell gate response.

SMILES strings stand for the structures. The source made the active and inactive calls.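 How the source made its calls, unless noted: active means GFP response above 150% of the DMSO level; inconclusive means fewer than 70 events counted for a yeast strain; inactive means the rest.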

Take `Cc1cc(O)c(C(=O)/C=C/c2ccc(C(C)C)cc2)c(=O)o1`: the GFP response vs DMSO was 95.4% (inactive) in assay [1], 93.9% in assay [1] (setting [6]), 96.6% in assay [1] (setting [7]) and 96.2% (inactive) in assay [3]. Also, the GFP response relative to DMSO in assay [2] is 104% (inactive); in assay [2] (setting [8]) it was 104%; in assay [2] (setting [9]), 106%. For the same molecule, the GFP response, % of DMSO was 100% (inactive) in assay [4], 98.3% (inactive) in assay [5], 99.1% in assay [5] (setting [6]) and 97.3% in assay [5] (setting [7]).

For the molecule `COc1ccc(N=Cc2cc(Cc3ccccc3Cl)cc([N+](=O)[O-])c2O)cc1OC`, the GFP response vs DMSO was 93.4% (inactive) in assay [1], 93% in assay [1] (setting [6]), 86.5% in assay [1] (setting [7]) and 120% (inactive) in assay [3]. Further, the GFP response relative to DMSO was 142% (inactive) in assay [2], 114% in assay [2] (setting [8]) and 147% in assay [2] (setting [9]). Besides, the GFP response, % of DMSO in assay [4] was 96.7% (inactive); in assay [5], 96.5% (inactive); in assay [5] (setting [6]), 86.7%; in assay [5] (setting [7]), 96.6%.

For `O=C(N/N=C/c1c(Cl)cccc1Cl)c1ccc(F)cc1`, the GFP response vs DMSO is 95% (inactive) in assay [1], 96.1% in assay [1] (setting [6]), 95.7% in assay [1] (setting [7]) and 96.8% (inactive) in assay [3]. Besides, the GFP response relative to DMSO in assay [2] is 105% (inactive); in assay [2] (setting [8]), 102%; in assay [2] (setting [9]) it was 105%. The GFP response, % of DMSO in assay [4] was 97.1% (inactive); in assay [5], 103% (inactive); in assay [5] (setting [6]), 103%; in assay [5] (setting [7]), 102%.

Consider `CCCCCn1c(=O)c(C(=O)OCC)c(O)c2ccccc21`, for which the GFP response vs DMSO in assay [1] was 97.6% (inactive); in assay [1] (setting [6]) it was 96.1%; in assay [1] (setting [7]), 99.7%; in assay [3], 102% (inactive). Moreover, the GFP response relative to DMSO in assay [2] was 99.2% (inactive); in assay [2] (setting [8]), 96%; in assay [2] (setting [9]) it was 100%. Also, the GFP response, % of DMSO in assay [4] is 90% (inactive); in assay [5], 92.6% (inactive); in assay [5] (setting [6]), 89.9%; in assay [5] (setting [7]), 93.8%.

For the molecule `C[C@@H](C(=O)Nc1nc2ccc(F)cc2s1)N1C(=O)C2CC=CCC2C1=O` (some centres undefined), the GFP response vs DMSO in assay [1] was 98.7% (inactive); in assay [1] (setting [6]), 97.8%; in assay [1] (setting [7]), 98.5%; in assay [3] it was 102% (inactive). Further, the GFP response relative to DMSO in assay [2] was 103% (inactive); in assay [2] (setting [8]), 101%; in assay [2] (setting [9]) it was 104%. The GFP response, % of DMSO was 99.7% (inactive) in assay [4], 101% (inactive) in assay [5], 100% in assay [5] (setting [6]) and 100% in assay [5] (setting [7]).

For the molecule `COc1ccc(C2CC(c3ccccc3)=NN2S(=O)(=O)c2ccccc2)c(OC)c1` (centres undefined), the GFP response vs DMSO is 99.2% (inactive) in assay [1], 99.8% in assay [1] (setting [6]), 99.1% in assay [1] (setting [7]) and 99% (inactive) in assay [3]. The values for the GFP response relative to DMSO in assay [2], in assay [2] (setting [8]) and in assay [2] (setting [9]) were 99.5% (inactive), 102% and 99.4%, respectively. In addition, the GFP response, % of DMSO in assay [4] was 103% (inactive); in assay [5] it was 106% (inactive); in assay [5] (setting [6]), 108%; in assay [5] (setting [7]) it was 104%.

Turning to `Nc1ccc2nc(-c3ccc(-c4nc5ccc(N)cc5[nH]4)cc3)[nH]c2c1`, the GFP response vs DMSO is 99.3% (inactive) in assay [1], 100% in assay [1] (setting [6]), 96.1% in assay [1] (setting [7]) and 112% (inactive) in assay [3]. The GFP response relative to DMSO in assay [2] was 111% (inactive); in assay [2] (setting [8]) it was 108%; in assay [2] (setting [9]) it was 94.4%. For the same molecule, the GFP response, % of DMSO in assay [4] was 99.1% (inactive); in assay [5], 108% (inactive); in assay [5] (setting [6]), 92.3%; in assay [5] (setting [7]), 93.8%.

Regarding `COc1ccc(N(CC(=O)N/N=C/c2cc(OC)ccc2OC)S(=O)(=O)c2ccccc2)cc1`, the GFP response vs DMSO in assay [1] was 96% (inactive); in assay [1] (setting [6]), 97.4%; in assay [1] (setting [7]), 86.9%; in assay [3] it was 96.2% (inactive). Further, the values for the GFP response relative to DMSO in assay [2], in assay [2] (setting [8]) and in assay [2] (setting [9]) were 92.8% (inactive), 96% and 92.9%, respectively. Besides, the GFP response, % of DMSO in assay [4] was 99.1% (inactive); in assay [5] it was 99.7% (inactive); in assay [5] (setting [6]), 101%; in assay [5] (setting [7]), 99.7%.

In the case of `C/C(CCC12CC3CC(CC(C3)C1)C2)=N\NC(N)=S`, the GFP response vs DMSO in assay [1] was 87.9% (inactive); in assay [1] (setting [6]), 84.6%; in assay [1] (setting [7]), 90.7%; in assay [3], 98.3% (inactive). For the same molecule, the GFP response relative to DMSO in assay [2] is 133% (inactive); in assay [2] (setting [8]), 125%; in assay [2] (setting [9]), 135%. The GFP response, % of DMSO in assay [4] is 96% (inactive); in assay [5] it was 89.8% (inactive); in assay [5] (setting [6]), 88.1%; in assay [5] (setting [7]), 87.8%.

The values are drawn from PubChem BioAssay.
